From ChEMBL document CHEMBL5705888, “Substrate specificity and inhibitors of LRRK2, a protein kinase mutated in Parkinson's disease” (Biochem J, 2009)
Calls of active or inactive are those of the source. No cut-off for these calls is given here.

Columns and labels:
[1] = target: T1, Inhibitor of nuclear factor kappa-B kinase subunit epsilon (Homo sapiens) (UniProt Q14164); assay: Inhibition of IKKepsilon (unknown origin) at 1 uM incubated for 30 mins in presence of [gamma-33P]ATP by multidrop micro reagent based assay relative to control
T1 sequence (whole entry): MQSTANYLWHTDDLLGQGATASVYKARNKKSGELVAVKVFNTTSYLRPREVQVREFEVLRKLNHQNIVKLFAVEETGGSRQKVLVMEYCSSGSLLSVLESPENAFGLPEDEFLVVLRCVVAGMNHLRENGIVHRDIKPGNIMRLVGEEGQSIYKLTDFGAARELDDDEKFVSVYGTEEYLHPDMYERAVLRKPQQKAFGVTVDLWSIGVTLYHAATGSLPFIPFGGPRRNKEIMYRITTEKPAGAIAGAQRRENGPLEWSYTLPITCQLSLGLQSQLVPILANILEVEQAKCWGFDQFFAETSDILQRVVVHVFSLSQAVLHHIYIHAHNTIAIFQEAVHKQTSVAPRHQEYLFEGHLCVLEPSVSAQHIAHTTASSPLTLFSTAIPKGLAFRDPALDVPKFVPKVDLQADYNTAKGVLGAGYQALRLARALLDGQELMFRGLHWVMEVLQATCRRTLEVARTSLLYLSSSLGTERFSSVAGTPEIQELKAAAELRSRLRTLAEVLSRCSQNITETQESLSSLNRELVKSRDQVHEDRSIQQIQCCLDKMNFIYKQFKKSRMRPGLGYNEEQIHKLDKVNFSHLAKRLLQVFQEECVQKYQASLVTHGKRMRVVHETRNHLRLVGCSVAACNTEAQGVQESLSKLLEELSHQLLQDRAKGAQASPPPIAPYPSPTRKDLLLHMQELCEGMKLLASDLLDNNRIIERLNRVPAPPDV

[2] = target: Misshapen-like kinase 1 (Homo sapiens) (UniProt Q8N4C8); assay: Inhibition of MINK1 (unknown origin) at 1 uM incubated for 30 mins in presence of [gamma-33P]ATP by multidrop micro reagent based assay relative to control
Chain of Misshapen-like kinase 1 (Homo sapiens) (Q8N4C8 whole entry, looked up): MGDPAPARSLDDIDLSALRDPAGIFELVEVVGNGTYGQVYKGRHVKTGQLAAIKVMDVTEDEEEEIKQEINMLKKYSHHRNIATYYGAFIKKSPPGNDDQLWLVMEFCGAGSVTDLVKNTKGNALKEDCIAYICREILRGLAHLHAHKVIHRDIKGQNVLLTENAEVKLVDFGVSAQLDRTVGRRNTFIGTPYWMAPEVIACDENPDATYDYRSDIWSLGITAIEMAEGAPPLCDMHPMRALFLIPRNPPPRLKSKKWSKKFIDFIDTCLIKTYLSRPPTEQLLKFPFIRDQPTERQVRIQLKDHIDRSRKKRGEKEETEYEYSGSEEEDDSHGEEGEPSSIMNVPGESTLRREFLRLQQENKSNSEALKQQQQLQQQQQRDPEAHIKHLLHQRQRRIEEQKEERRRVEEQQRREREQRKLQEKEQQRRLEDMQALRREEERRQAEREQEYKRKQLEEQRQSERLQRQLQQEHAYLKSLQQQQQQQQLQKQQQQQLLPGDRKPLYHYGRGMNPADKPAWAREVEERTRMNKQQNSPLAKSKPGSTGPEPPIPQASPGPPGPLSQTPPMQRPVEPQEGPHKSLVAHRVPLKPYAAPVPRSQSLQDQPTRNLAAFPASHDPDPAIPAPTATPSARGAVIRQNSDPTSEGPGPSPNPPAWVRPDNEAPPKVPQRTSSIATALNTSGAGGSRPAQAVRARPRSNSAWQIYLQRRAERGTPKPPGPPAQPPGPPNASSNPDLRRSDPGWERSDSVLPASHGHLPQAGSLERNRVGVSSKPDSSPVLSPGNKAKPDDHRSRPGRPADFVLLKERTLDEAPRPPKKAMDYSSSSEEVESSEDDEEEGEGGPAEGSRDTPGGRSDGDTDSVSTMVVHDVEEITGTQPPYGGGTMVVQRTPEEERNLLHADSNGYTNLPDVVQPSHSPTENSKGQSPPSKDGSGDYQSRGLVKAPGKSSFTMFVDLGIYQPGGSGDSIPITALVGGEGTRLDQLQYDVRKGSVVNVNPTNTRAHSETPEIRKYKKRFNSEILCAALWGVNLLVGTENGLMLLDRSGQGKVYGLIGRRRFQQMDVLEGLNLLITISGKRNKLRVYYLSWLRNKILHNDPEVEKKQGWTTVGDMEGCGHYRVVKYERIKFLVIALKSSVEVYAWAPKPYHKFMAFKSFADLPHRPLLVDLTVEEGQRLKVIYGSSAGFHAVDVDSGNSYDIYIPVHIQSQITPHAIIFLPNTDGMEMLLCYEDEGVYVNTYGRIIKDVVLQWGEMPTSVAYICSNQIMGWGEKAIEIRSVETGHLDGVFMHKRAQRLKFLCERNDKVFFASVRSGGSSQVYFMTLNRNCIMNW

[3] = target: Tyrosine-protein kinase BTK (Homo sapiens) (UniProt Q06187); assay: Inhibition of BTK (unknown origin) at 1 uM incubated for 30 mins in presence of [gamma-33P]ATP by multidrop micro reagent based assay relative to control
Chain of Tyrosine-protein kinase BTK (Homo sapiens) (Q06187 whole entry): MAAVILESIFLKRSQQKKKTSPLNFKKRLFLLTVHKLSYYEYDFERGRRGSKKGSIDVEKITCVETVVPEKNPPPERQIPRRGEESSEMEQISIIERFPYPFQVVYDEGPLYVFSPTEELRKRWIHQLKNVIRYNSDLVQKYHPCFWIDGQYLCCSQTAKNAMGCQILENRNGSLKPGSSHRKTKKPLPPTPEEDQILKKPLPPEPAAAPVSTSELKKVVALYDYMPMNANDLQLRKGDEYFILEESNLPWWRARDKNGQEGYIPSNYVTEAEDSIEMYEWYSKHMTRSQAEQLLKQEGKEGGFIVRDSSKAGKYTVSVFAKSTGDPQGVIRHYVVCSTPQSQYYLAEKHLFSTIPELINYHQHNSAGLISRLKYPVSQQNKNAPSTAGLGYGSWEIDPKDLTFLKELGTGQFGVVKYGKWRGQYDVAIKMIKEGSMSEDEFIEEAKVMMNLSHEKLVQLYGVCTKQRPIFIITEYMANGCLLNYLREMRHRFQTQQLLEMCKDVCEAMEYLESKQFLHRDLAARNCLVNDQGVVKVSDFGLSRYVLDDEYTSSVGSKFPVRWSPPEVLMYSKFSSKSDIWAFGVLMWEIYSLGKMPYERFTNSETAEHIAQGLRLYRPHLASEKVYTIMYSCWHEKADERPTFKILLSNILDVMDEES

[4] = target: Leucine-rich repeat serine/threonine-protein kinase 2 (Homo sapiens, UniProt Q5S007); assay: Inhibition of LRRK2 in human Flp-In-T-REx-293 cells harboring GFP-tagged constitutively active G14V-Rho mutant assessed as inhibition of ERM phosphorylation at 10 uM incubated for 1 hr in presence of LRRKtide by immunoblot analysis; type: cell-based
Outline: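 Flp-in T-REx cells carrying GFP-tagged G14V-Rho were left uninduced or induced with 1 μg/ml doxycycline. At 7 h, compound at 10 μM was added for 1 h. Cells were lysed in SDS lysis buffer, run on 4–12% gels and immunoblotted with pan-phospho-ERM antibody (1 μg/ml in milk/TBST containing 10 μg/ml LRRKtide).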

[5] = target: cAMP-dependent protein kinase (PKA) (Homo sapiens) (UniProt P22694+P17612+P22612); assay: Inhibition of PKA (unknown origin) at 1 uM incubated for 30 mins in presence of [gamma-33P]ATP by multidrop micro reagent based assay relative to control; values are per cent of control
[6] = target: Dual specificity mitogen-activated protein kinase kinase 1 (Homo sapiens) (UniProt Q02750); assay: Inhibition of MKK1 (unknown origin) at 1 uM incubated for 30 mins in presence of [gamma-33P]ATP by multidrop micro reagent based assay relative to control; values are per cent of control
Chain of Dual specificity mitogen-activated protein kinase kinase 1 (Homo sapiens) (Q02750 whole entry): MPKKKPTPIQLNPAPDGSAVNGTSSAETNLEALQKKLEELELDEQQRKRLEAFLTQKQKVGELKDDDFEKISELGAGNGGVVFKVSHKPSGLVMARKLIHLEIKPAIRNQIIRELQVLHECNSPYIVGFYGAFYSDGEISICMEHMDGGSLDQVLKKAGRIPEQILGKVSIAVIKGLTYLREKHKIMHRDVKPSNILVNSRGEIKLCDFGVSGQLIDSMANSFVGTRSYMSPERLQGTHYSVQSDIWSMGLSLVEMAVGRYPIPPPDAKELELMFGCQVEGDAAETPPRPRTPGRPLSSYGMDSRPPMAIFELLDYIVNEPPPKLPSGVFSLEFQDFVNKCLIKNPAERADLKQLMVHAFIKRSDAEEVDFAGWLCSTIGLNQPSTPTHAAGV

[7] = target: Serine/threonine-protein kinase pim-3 (Homo sapiens) (UniProt Q86V86); assay: Inhibition of PIM3 (unknown origin) at 1 uM incubated for 30 mins in presence of [gamma-33P]ATP by multidrop micro reagent based assay relative to control; values are per cent of control
[8] = target: Serine/threonine-protein kinase PAK 5 (Homo sapiens) (UniProt Q9P286); assay: Inhibition of PAK5 (unknown origin) at 1 uM incubated for 30 mins in presence of [gamma-33P]ATP by multidrop micro reagent based assay relative to control; values are per cent of control
Chain of Serine/threonine-protein kinase PAK 5 (Homo sapiens) (Q9P286 whole entry, looked up): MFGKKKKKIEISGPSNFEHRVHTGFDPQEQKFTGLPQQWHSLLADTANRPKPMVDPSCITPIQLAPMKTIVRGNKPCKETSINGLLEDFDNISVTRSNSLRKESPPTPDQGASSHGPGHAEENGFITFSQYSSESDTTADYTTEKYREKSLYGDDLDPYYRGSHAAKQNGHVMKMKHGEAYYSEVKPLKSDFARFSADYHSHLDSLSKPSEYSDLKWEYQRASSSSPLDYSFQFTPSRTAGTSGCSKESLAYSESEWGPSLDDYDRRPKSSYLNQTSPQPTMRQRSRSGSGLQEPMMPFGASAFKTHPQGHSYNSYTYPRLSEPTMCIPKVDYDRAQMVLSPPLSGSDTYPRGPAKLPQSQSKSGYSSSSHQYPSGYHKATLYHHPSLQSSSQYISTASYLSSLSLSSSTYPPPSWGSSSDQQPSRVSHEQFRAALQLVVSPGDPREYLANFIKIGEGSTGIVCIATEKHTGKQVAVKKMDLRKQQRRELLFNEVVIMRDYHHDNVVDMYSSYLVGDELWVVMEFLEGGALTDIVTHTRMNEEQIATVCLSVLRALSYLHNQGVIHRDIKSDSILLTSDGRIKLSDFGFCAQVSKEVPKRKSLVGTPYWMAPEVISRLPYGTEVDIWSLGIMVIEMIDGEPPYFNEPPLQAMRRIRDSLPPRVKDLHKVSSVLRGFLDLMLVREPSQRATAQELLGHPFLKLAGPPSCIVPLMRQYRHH

[9] = target: Myosin light chain kinase, smooth muscle (Homo sapiens) (UniProt Q15746); assay: Inhibition of SmMLCK (unknown origin) at 1 uM incubated for 30 mins in presence of [gamma-33P]ATP by multidrop micro reagent based assay relative to control; values are per cent of control
[10] = target: T2, Protein kinase C zeta type (Homo sapiens) (UniProt Q05513); assay: Inhibition of PKCzeta (unknown origin) at 1 uM incubated for 30 mins in presence of [gamma-33P]ATP by multidrop micro reagent based assay relative to control; values are per cent of control
T2 sequence (whole entry): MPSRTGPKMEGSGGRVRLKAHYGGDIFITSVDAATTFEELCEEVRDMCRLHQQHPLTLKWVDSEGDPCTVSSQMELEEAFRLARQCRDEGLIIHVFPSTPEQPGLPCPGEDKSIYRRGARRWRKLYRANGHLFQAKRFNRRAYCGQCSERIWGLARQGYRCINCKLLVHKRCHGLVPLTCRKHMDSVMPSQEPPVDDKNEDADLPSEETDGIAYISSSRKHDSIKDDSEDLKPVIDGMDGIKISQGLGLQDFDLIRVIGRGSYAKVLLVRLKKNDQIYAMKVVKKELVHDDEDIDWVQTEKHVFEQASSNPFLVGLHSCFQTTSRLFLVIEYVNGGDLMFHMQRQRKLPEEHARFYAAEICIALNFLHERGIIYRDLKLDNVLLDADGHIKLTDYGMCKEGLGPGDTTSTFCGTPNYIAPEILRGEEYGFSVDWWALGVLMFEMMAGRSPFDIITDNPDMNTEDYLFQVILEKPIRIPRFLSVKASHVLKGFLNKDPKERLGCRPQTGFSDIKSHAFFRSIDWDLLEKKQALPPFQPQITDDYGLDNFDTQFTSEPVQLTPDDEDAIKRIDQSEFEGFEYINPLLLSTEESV

[11] = target: Protein kinase C alpha type (Homo sapiens) (UniProt P17252); assay: Inhibition of PKCalpha (unknown origin) at 1 uM incubated for 30 mins in presence of [gamma-33P]ATP by multidrop micro reagent based assay relative to control; values are per cent of control
[12] = target: Fibroblast growth factor receptor 1 (Homo sapiens) (UniProt P11362); assay: Inhibition of FGFR1 (unknown origin) at 1 uM incubated for 30 mins in presence of [gamma-33P]ATP by multidrop micro reagent based assay relative to control
Chain of Fibroblast growth factor receptor 1 (Homo sapiens) (P11362 22-822 limits assumed): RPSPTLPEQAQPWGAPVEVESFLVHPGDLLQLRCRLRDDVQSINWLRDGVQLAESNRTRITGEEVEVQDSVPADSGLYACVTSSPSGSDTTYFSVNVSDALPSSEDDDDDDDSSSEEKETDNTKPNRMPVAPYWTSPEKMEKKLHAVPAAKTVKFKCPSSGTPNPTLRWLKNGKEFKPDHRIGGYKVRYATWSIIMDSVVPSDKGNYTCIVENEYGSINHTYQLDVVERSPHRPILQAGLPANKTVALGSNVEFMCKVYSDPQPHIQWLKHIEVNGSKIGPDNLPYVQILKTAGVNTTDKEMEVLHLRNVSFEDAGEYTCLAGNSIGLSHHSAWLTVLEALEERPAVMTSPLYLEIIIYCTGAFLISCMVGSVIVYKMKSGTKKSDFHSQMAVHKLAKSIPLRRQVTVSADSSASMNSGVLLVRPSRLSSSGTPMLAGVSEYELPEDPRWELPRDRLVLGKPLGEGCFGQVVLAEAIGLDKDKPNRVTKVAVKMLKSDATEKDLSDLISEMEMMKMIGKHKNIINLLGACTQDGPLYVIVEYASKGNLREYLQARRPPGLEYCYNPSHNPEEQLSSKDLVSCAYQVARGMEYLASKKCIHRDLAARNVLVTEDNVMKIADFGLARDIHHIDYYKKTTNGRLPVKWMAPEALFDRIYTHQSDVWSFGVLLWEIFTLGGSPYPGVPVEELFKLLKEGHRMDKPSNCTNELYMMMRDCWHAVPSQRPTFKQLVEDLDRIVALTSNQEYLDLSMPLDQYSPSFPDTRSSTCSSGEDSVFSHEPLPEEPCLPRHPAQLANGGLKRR

CCn1c(-c2nonc2N)nc2cnc(Oc3cccc(NC(=O)c4ccc(OCCN5CCOCC5)cc4)c3)cc21 [GSK-269962A]
residual activity [1]: 66% | residual activity [2]: 70% | inhibition [3]: 107% | inhibition [4]: inactive | residual activity [5]: 22% | residual activity [6]: 54% | residual activity [7]: 35% | residual activity [8]: 102% | residual activity [9]: 65% | residual activity [10]: 5% | residual activity [11]: 32%

Cc1cncc2cccc(S(=O)(=O)N3CCCNC[C@@H]3C)c12
residual activity [1]: 80% | residual activity [2]: 104% | inhibition [12]: 35% | inhibition [3]: 82% | inhibition [4]: inactive | residual activity [5]: 76% | residual activity [6]: 69% | residual activity [8]: 100% | residual activity [9]: 96% | residual activity [10]: 86% | residual activity [11]: 70%

C[C@@H](N)[C@H]1CC[C@H](C(=O)Nc2ccncc2)CC1
inhibition [4]: inactive

CC1=C(C(=O)Nc2cc3cn[nH]c3cc2F)C(c2ccc(C(F)(F)F)cc2)CC(=O)N1 (stereo not given)
residual activity [1]: 109% | residual activity [2]: 75% | inhibition [12]: 95% | inhibition [3]: 66% | inhibition [4]: inactive | residual activity [5]: 88% | residual activity [6]: 61% | residual activity [7]: 89% | residual activity [8]: 107% | residual activity [9]: 73% | residual activity [10]: 81% | residual activity [11]: 82%

CCN(CC)CCNC(=O)c1c(C)[nH]c(/C=C2\C(=O)Nc3ccc(F)cc32)c1C
residual activity [1]: 63% | residual activity [2]: 8% | inhibition [12]: 29% | inhibition [4]: inactive | residual activity [7]: 50%
